This assay has as its target T1, Bovine pancreatic trypsin (Bos taurus, UniProt P00760).
T1 sequence (P00760 24-246): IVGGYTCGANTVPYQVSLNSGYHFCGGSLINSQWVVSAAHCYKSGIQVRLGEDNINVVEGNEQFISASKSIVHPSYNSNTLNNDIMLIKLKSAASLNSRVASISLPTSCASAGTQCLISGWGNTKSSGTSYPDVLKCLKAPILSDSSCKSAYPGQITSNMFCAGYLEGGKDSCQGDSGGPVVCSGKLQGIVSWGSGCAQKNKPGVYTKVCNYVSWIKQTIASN
The assay is described as follows: X-ray crystallography of fragments soaked into trypsin crystals. The following applies: two-step soak, 24-48 h each, crystals in P212121, pH 5.8. Summed up: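 Crystals soaked in DMSO-derived fragment/cryoprotectant mix, then transferred to fresh mix. At least two crystals per soak, liquid-nitrogen cooled; synchrotron, 181 × 1° frames, 1–3 s. Automated processing, ligand placed in active-site density, manual rebuilding.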

The text below walks through data of PMC3382646 (Journal of Computer-Aided Molecular Design, 2011).

As for `NCc1cccc(N2CCCC2)c1` [CC 38513], the Soaked fragment density result is listed as “Yes”.
